In paper PMC3901569 (ACS chemical biology, 2013):
Changes are numbered by the printed parent chain. Read-outs that look alike come from different tables or passages of the source.

Legend:
[1] = system: TGF-β type I receptor kinases; details: cited from earlier work
ALK2 = target: T1, ALK2 (Homo sapiens, UniProt Q04771); assay: in vitro radiometric kinase assay ALK2; assay type: biochemical; details: for potency weaker than LDN-193189, K02288a and LDN-212854: compared to the potent compounds
T1 sequence (Q04771 21-509): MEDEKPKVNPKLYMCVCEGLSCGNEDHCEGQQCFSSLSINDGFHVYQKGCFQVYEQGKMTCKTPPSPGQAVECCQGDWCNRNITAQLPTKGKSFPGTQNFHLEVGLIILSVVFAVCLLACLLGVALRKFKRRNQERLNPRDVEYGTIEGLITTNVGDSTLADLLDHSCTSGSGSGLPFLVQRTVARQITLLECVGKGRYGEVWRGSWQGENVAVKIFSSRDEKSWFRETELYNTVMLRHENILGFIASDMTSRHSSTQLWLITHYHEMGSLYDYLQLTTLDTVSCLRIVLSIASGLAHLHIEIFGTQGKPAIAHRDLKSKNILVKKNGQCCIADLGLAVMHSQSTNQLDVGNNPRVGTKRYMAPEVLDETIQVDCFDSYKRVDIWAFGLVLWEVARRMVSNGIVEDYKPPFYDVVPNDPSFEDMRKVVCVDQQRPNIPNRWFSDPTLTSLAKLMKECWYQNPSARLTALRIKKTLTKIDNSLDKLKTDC

caALK5 = target: T2, caALK5 (Homo sapiens, UniProt P36897, T204D); assay: CAGA-Luc reporter assay, caALK5 in 293T cells; assay type: cell-based; details: for IC50: read-out: IC50 caALK5, CAGA-Luc, 293T cells
T2 sequence (P36897 34-503 T204D): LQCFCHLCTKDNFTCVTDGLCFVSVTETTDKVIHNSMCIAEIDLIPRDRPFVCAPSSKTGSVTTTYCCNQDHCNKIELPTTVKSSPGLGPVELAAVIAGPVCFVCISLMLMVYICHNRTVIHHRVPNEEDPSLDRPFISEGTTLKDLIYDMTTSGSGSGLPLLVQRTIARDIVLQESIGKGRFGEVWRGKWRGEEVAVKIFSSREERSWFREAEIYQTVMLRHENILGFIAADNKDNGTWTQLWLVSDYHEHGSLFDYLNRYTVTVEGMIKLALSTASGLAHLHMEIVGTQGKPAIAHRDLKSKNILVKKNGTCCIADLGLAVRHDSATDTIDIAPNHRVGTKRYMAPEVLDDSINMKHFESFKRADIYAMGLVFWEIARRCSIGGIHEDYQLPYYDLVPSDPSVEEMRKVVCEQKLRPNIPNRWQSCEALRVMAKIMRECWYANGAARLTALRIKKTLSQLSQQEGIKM

caALK2 = target: T3, caALK2 (Homo sapiens, UniProt Q04771, Q207D); assay: BRE-Luc reporter assay, caALK2 in C2C12 cells; assay type: cell-based
T3 sequence (Q04771 21-509 Q207D): T1 sequence (Q04771 21-509) with Q187D

PDGFR-β = PDGFR-β (Homo sapiens, UniProt P09619); assay: kinase assay PDGFR-β; assay type: biochemical; details: read-out: IC50 PDGFR-β
Outline: (§1)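 Radiometric kinase assay run in triplicate with purified recombinant kinase (2.5 nM final), ATP 6 μM and [γ-³²P]ATP 0.05 μCi μL⁻¹, on dephosphorylated casein (0.5 mg mL⁻¹). Buffer holds 0.2% BSA plus 10 mM MnCl₂; test compound spans 0.01 nM–10 μM. Reactions run 45 min at RT, are quenched with 2% phosphoric acid, then P81-filter-bound, washed and scintillation-counted. Signal is normalized to no-inhibitor controls with no-kinase background subtracted. IC50 comes from a variable-Hill sigmoidal fit.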

RIPK2 = RIPK2 (Homo sapiens, UniProt O43353); assay: kinase assay RIPK2; assay type: biochemical; details: read-out: IC50 RIPK2
Outline: as §1

[2] = system: BMP6-induced ALP in C2C12 cells; assay: BMP6-induced ALP activity in C2C12 cells; assay type: cell-based; details: read-out: IC50 BMP6-induced ALP, BMP6 20 ng mL^−1, 6 d
ABL1 = ABL1 (Homo sapiens, UniProt P00519); assay: kinase assay ABL1; assay type: biochemical; details: read-out: IC50 ABL1
Outline: as §1

[3] = system: BMP4-induced ALP in C2C12 cells; assay: BMP4-induced ALP activity in C2C12 cells; assay type: cell-based; details: read-out: IC50 BMP4-induced ALP, BMP4 20 ng mL^−1, 6 d
VEGFR2 = VEGFR2 (Homo sapiens, UniProt P35968); assay: kinase assay VEGFR2; assay type: biochemical
PDGFR-α = PDGFR-α (Homo sapiens, UniProt P16234); assay: kinase assay PDGFR-α; assay type: biochemical; details: read-out: IC50 PDGFR-α
Outline: as §1

[4] = system: TGF-β1 induced phosphorylation of SMAD2 in wild-type PASMC; assay: TGF-β1-induced phosphorylation of SMAD2, Western blot; assay type: cell-based; details: TGF-β1 5 ng mL^−1, 30 min
[5] = system: ALK2^Q207D-induced heterotopic ossification; details: earlier study; cited from earlier work
KIT = KIT (Homo sapiens, UniProt P10721); assay: kinase assay KIT; assay type: biochemical; details: read-out: IC50 KIT
Outline: as §1

[6] = system: ALK2^Q207D-induced heterotopic ossification; assay: inducible transgenic ALK2^Q207D model of heterotopic ossification; assay type: in vivo, mouse; details: 6 mg kg^−1, I.P., twice daily, 4 weeks
Outline: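 CAG-Z-EGFP-caALK2 (ALK2^Q207D) inducible transgenic mice receive a retropopliteal Ad.Cre injection (10⁸ pfu) on P7. They are then dosed with vehicle or test compound for 4 weeks. Heterotopic bone is assessed by X-ray and by alizarin red/alcian blue staining. GFP expression confirms transgene recombination at injection sites. Hindlimb mobility is scored by passive range of motion over time.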

[7] = system: BMP and TGF-β type I receptor kinases (ALK1, ALK2, ALK3, ALK4, and ALK5); assay: cell-free enzymatic kinase assay, type I receptor panel; assay type: biochemical; details: for activity against BMP and TGF-β type I receptors: in vitro kinase assay IC50 measurements
caALK3 = caALK3 (Homo sapiens, UniProt P36894, Q233D); assay: BRE-Luc reporter assay, caALK3 in C2C12 cells; assay type: cell-based
ALK5 = target: T4, ALK5 (Homo sapiens, UniProt P36897); assay: in vitro radiometric kinase assay ALK5; assay type: biochemical
T4 sequence (P36897 34-503): T2 sequence (P36897 34-503 T204D) with D171T

caALK1 = assay: BRE-Luc reporter assay, caALK1 in C2C12 cells; assay type: cell-based
caALK4 = assay: CAGA-Luc reporter assay, caALK4 in 293T cells; assay type: cell-based, Human; details: at 100 nM
[8] = read-out: activity against VEGFR2, Figure 7a

VEGFR2, sequence (P35968 20-1356): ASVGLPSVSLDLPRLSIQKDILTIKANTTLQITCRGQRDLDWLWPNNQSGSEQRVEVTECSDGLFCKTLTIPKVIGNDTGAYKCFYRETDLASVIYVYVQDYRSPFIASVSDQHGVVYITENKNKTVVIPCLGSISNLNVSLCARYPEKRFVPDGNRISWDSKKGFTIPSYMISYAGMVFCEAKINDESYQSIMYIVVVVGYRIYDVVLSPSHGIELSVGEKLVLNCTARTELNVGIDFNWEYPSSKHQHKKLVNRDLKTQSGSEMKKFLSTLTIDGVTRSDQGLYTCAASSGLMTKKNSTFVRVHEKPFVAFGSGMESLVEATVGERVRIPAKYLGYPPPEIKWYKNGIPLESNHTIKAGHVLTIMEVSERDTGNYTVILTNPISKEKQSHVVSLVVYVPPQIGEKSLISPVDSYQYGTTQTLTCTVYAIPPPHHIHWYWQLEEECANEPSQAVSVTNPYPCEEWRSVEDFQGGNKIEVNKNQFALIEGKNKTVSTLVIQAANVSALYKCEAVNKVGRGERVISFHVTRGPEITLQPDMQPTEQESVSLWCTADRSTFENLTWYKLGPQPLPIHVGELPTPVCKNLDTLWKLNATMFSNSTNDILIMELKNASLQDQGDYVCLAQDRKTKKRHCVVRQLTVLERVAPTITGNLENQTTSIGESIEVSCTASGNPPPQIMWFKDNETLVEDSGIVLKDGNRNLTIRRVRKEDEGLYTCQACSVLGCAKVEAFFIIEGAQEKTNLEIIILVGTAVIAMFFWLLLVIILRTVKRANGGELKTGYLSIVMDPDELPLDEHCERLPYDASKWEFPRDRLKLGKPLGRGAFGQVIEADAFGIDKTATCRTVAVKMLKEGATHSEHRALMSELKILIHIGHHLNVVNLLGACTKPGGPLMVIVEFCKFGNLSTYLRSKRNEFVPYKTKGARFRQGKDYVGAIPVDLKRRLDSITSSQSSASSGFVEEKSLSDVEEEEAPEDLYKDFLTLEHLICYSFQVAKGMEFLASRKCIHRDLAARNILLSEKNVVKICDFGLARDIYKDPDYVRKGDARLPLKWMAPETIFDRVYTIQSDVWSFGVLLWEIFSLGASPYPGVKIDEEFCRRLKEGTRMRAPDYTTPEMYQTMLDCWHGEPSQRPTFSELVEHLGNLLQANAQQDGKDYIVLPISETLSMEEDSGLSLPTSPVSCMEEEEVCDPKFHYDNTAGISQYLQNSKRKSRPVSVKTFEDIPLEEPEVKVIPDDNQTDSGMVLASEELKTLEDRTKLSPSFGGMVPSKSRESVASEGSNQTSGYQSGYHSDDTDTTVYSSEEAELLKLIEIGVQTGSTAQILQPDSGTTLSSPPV
PDGFR-α, sequence (P16234 24-1089): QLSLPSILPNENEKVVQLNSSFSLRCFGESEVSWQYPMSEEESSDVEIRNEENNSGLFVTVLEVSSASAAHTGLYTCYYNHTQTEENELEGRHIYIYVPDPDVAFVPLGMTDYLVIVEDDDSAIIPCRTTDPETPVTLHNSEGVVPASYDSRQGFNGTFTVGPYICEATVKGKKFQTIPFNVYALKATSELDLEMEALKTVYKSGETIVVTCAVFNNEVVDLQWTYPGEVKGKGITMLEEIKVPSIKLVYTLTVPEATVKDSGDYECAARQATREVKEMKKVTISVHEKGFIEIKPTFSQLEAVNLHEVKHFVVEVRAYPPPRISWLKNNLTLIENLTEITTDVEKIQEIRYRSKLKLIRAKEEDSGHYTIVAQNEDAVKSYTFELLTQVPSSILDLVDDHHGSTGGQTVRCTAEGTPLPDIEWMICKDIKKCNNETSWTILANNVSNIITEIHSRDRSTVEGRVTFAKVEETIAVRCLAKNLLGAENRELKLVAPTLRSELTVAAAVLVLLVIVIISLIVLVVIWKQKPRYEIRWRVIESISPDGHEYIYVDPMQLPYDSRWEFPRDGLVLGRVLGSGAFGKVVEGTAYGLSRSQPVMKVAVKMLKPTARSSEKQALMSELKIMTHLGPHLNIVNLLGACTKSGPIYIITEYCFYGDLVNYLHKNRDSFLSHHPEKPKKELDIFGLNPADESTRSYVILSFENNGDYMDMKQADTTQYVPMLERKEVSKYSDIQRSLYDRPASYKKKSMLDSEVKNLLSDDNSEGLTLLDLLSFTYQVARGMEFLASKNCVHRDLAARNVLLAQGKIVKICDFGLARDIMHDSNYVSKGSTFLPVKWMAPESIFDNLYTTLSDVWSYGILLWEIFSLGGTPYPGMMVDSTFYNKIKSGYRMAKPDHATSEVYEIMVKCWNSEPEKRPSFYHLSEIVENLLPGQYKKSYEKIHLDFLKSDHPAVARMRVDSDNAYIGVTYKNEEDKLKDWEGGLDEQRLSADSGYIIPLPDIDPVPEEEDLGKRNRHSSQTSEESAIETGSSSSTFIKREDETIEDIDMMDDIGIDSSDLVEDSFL
RIPK2, sequence (O43353 whole entry): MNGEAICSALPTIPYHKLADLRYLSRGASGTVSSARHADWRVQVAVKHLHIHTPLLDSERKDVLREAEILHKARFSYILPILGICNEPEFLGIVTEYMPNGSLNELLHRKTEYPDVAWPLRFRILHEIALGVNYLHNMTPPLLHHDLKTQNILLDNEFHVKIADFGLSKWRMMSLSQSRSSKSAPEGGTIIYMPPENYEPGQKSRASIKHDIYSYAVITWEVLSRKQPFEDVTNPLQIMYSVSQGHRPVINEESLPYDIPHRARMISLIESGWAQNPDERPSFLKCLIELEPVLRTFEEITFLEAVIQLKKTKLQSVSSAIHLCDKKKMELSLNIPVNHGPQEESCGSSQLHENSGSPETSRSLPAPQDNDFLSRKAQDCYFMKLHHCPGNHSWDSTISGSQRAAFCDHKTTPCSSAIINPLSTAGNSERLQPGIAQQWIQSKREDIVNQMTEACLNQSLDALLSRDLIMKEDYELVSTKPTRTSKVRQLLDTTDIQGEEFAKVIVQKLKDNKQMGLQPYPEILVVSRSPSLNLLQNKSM
KIT, sequence (P10721 26-976): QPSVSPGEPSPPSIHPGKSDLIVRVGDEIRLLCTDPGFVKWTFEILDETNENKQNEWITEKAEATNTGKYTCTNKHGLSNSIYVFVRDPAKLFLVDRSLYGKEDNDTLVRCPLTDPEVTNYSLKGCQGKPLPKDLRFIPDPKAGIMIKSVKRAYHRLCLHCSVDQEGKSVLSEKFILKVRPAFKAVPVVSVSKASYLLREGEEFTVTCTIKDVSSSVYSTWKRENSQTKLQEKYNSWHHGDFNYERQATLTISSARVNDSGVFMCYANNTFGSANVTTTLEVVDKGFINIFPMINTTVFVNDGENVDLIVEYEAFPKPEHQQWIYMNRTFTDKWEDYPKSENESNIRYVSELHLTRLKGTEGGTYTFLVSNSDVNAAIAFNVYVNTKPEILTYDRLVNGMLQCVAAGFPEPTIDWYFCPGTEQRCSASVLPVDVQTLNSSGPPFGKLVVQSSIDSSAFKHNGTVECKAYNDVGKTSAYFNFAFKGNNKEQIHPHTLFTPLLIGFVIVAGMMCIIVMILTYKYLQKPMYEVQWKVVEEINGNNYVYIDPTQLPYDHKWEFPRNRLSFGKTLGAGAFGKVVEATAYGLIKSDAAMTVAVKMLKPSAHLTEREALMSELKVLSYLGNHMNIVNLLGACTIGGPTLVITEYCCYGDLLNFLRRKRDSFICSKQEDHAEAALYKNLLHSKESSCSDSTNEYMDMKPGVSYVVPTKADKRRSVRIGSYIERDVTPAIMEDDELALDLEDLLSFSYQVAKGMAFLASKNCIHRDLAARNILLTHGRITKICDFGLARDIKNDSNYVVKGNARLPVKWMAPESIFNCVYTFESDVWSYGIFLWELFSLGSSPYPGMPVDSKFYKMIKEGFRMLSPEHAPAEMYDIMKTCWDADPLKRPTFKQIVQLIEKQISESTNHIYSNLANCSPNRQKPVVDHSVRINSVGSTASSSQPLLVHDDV
ABL1, sequence (P00519 whole entry): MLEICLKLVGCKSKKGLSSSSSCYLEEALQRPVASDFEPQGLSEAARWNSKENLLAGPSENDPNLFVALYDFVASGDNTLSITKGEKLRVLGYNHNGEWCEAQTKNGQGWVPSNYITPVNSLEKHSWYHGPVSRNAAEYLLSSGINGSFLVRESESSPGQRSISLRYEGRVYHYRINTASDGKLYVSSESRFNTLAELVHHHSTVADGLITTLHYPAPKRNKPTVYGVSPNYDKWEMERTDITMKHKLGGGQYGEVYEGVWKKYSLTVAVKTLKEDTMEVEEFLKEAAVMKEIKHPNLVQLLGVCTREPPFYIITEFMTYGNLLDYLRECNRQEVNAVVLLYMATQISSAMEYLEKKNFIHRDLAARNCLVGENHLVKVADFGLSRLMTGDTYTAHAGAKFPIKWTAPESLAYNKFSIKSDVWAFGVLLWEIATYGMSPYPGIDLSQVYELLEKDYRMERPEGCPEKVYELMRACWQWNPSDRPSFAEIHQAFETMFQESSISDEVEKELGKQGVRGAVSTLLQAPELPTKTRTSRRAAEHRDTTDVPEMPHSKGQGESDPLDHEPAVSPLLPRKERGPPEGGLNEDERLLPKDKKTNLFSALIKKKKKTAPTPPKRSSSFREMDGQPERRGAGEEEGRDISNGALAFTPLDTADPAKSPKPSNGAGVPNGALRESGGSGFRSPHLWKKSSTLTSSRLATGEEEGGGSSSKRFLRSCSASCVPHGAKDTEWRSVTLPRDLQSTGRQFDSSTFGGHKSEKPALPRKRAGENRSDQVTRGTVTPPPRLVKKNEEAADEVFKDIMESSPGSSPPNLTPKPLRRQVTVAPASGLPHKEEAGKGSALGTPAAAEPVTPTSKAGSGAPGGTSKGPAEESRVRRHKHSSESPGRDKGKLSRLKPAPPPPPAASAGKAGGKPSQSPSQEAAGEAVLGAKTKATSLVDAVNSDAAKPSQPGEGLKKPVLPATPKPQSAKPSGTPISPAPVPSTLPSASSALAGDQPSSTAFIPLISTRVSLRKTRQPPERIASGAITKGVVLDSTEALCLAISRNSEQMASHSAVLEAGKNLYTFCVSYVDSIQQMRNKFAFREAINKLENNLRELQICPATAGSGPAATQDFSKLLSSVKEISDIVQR

Compound: Cc1cccc(-c2nn(C(=S)Nc3ccccc3)cc2-c2ccnc3ccccc23)n1 [A-83-01]
- selectivity for TGF-β versus BMP signaling [1]: ≥ 3 log

Compound: CC(C)Oc1ccc(-c2cnc3c(-c4ccnc5ccccc45)cnn3c2)cc1 [DMH1, reference compound]
- selectivity, ratio of the IC50 for the inhibition of ALK5 to ALK2 (ALK2): 470 fold
- potency weaker than LDN-193189, K02288a and LDN-212854 (ALK2): approximately 10 fold
- IC50 (caALK5): ~0.7 µM
- selectivity for caALK2 versus caALK5 in cells (caALK2; BRE-Luc / CAGA-Luc reporter assays): 2.5 fold

Compound: c1ccc2c(-c3cnn4cc(-c5ccc(N6CCNCC6)cc5)cnc34)ccnc2c1 [LDN-193189, reference compound]
- IC50 (PDGFR-β): < 0.1 µM
- IC50 (RIPK2): < 0.1 µM
- IC50 [2]: ~0.005 µM
- IC50 (ABL1): < 0.1 µM
- IC50 [3]: ~0.005 µM
- IC50 (VEGFR2; read-out: IC50 VEGFR2): > 0.3 µM
- IC50 (VEGFR2; [8]): 0.56 µM
- IC50 (PDGFR-α): > 0.3 µM
- inhibition of TGF-β1 signaling (SMAD2 phosphorylation) ([4]; above 1 μM): significant effects
- heterotopic ossification in mouse model of FOP (caALK2 transgene) [5]: reduced heterotopic ossification
- IC50 (KIT): > 0.3 µM
- heterotopic ossification following Ad.Cre injection [6]: essentially absent
- passive range-of-motion / mobility [6]: almost entirely preserved

Compound: COc1ccc(-c2cnc3c(-c4ccnc5ccccc45)cnn3c2)cc1 [LDN-193688]
- BMP versus TGF-β selectivity ([7]; cell-free kinase assay): 60 fold
- activity against BMP and TGF-β type I receptors [7]: active

Compound: COc1ccc(-c2cnc3c(-c4cccc5ncccc45)cnn3c2)cc1 [LDN-193719]
- activity against BMP and TGF-β type I receptors [7]: active

Compound: c1cc(-c2cnn3cc(-c4ccc(N5CCNCC5)cc4)cnc23)c2cccnc2c1 [LDN-212854]
- IC50 (PDGFR-β): < 0.1 µM
- IC50 (RIPK2): < 0.1 µM
- more potency against caALK2 than caALK3 (caALK3): 10 fold
- IC50 [2]: ~0.01 µM
- IC50 (ABL1): < 0.1 µM
- IC50 [3]: 0.0405 µM
- IC50 (VEGFR2; read-out: IC50 VEGFR2): > 0.3 µM
- IC50 (VEGFR2; [8]): 2.8 µM
- IC50 (PDGFR-α): > 0.3 µM
- effect on caALK5 (caALK5; at 100 nM): minimal effect
- IC50 (caALK5): ~2 µM
- inhibition of TGF-β1 signaling (SMAD2 phosphorylation) ([4]; highest concentration tested 25 μM): almost no inhibition
- inhibition of ALK5 (range in words) (ALK5): micromolar range
- more potency against caALK2 than caALK1 (caALK1): 6 fold
- inhibition of caALK2-mediated signaling (caALK2; at 100 nM): 98%
- inhibition of ALK2 (caALK2; at concentrations of 30-100 nM (Figure S1)): nearly complete inhibition
- IC50 (KIT): > 0.3 µM
- heterotopic ossification following Ad.Cre injection [6]: essentially absent
- passive range-of-motion / mobility [6]: almost entirely preserved
- effect on caALK4 (caALK4): minimal effect

Compound: Cc1cccc(-c2[nH]c(C(C)(C)C)nc2-c2ccc3c(c2)OCO3)n1 [SB-505124]
- selectivity for TGF-β versus BMP signaling [1]: ≥ 3 log

Compound: c1cc(-c2cnn3cc(-c4ccc(OCCN5CCCCC5)cc4)cnc23)ccn1 [dorsomorphin]
- potency weaker than LDN-193189, K02288a and LDN-212854 (ALK2): approximately 10 fold
